The structures appear in SMILES notation.

In series [1] the target is T1, Plasminogen activator inhibitor 1 (Homo sapiens, UniProt P05121). As to the kind of experiment: Plasminogen Activator Inhibitor-1 (PAI-1) activity was determined by inhibition of Urokinase-type plasminogen activator using primary assay. The essentials: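 Human recombinant PAI-1 (6 nM) preincubated with compound for 2 min at room temperature in 50 mM Tris-HCl, 150 mM NaCl, 2.5 mM CaCl2, 0.1% PEG 6000, pH 7.5. Human kidney urokinase (0.0175 units/mL) added for a further 2 min, then chromogenic substrate S2444. Rate of absorbance change read at 405 nm. Controls with uPA alone and uPA plus PAI-1 on each plate. IC50 taken from dose-response curve fit.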
T1 sequence (P05121 whole entry): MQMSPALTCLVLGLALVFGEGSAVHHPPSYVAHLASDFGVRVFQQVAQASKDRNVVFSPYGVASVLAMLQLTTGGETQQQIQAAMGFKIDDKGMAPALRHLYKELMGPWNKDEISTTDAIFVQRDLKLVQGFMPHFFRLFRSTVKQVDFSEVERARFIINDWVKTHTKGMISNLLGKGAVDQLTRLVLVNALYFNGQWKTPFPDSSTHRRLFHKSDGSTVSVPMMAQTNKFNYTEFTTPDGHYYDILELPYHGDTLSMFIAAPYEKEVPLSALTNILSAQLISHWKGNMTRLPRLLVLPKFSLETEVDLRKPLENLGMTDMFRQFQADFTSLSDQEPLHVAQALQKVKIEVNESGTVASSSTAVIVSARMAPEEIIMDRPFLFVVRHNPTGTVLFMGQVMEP

Series [2] in a line: Bioavailability in rat (cannulated) (dose 2 mg/kg). The format is ADME, organism-based. To be noted: in vivo. The method in brief: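 Given intravenously and orally at 2 mg/kg to cannulated conscious rats. Vehicle: 94% PEG/2% 0.1HCl/4% EtOH solution.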
For series [3], the target named is T1, Plasminogen activator inhibitor 1. As to the kind of experiment: Plasminogen Activator Inhibitor-1 (PAI-1) activity was determined using plasma clot lysis assay. In kind it is functional, cell-free. The method in brief:
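Pooled human plasma diluted 1:3 in 150 mM NaCl, 2 mM CaCl2, 20 mM Hepes, pH 7.4. Clotting started with human thrombin (30 nM), with exogenous human tPA (4 nM) present. Lysis followed at 37 °C by absorbance at 405 nm.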

One may read the IC50 as the concentration at which inhibition is half-maximal. Low readings indicate higher potency, high ones lower potency. With `CC(C)[C@@H]1CC[C@@H](C)C[C@H]1OCC(=O)Nc1cc(N[C@H]2CC[C@H](C(=O)O)CC2)ccc1[N+](=O)[O-]`, the IC50 in series [1] came to 1100 nM.

In turn, `CC(C)[C@@H]1CC[C@@H](C)C[C@H]1OCC(=O)Nc1cc(N2CCCCC2C(=O)O)ccc1[N+](=O)[O-]` (some centres undefined) had an IC50 in series [1] of 2900 nM.

With `COc1cc(C(=O)O)c2c(c1C)OC(=O)c1c(C)cc(O)c(CNc3ccc(NC(=O)CO[C@@H]4C[C@H](C)CC[C@H]4C(C)C)nc3)c1O2`, the IC50 in series [1] came out at 530 nM.

For the molecule `COc1cccc(CNc2ccc(CNC(=O)CO[C@@H]3C[C@H](C)CC[C@H]3C(C)C)cc2)c1Oc1ncccc1C(=O)O`, 500 nM corresponded to half-maximal inhibition in series [1] (IC50).

`COc1cc(C(=O)O)c2c(c1C)OC(=O)c1c(C)cc(O)c(CNc3cccc(CNC(=O)CO[C@@H]4C[C@H](C)CC[C@H]4C(C)C)c3)c1O2`: in series [1], the midpoint of inhibition, the IC50, lay at 1400 nM.

For `COc1cccc(CNc2ccc(CNC(=O)CO[C@@H]3C[C@H](C)CC[C@H]3C(C)C)cc2)c1Oc1ccc(N)cc1C(=O)O`, half-maximal inhibition in series [1] (IC50) required 700 nM.

In general, bioavailability refers to the share of a dose that reaches the circulation, judged against a reference dose that is usually intravenous. The low end stands for poor availability, the high end for good availability. Regarding `COc1cccc(CNc2ccc(CNC(=O)CO[C@@H]3C[C@H](C)CC[C@H]3C(C)C)cc2)c1Oc1ccc([N+](=O)[O-])cc1C(=O)O`, the IC50 was 1200 nM in series [1] and 100 nM in series [3]. This molecule also yielded a bioavailability in series [2] of 94%.

`CC(C)[C@@H]1CC[C@@H](C)C[C@H]1OCC(=O)NCc1ccc(NCc2ccncc2)cc1` gave an IC50 in series [1] above 15000 nM.

Regarding `COc1cc(C(=O)O)c(Oc2c(CNc3ccc(CNC(=O)CO[C@@H]4C[C@H](C)CC[C@H]4C(C)C)cc3)c(O)cc(C)c2C(=O)O)c(O)c1C`, half-maximal inhibition in series [1] (IC50) was put at 1800 nM.

For `CC(C)[C@@H]1CC[C@@H](C)C[C@H]1OCC(=O)NCc1ccc(NCc2cc([N+](=O)[O-])ccc2Oc2cc(Oc3ccccc3)ccc2C(=O)O)cc1`, in series [1], the IC50 was found to be 2600 nM. The IC50 values of the last two molecules are within 1.5-fold of each other.

As for `CC(C)[C@@H]1CC[C@@H](C)C[C@H]1OCC(=O)NCc1ccc(NCc2c(F)cccc2Oc2c(O)cccc2C(=O)O)cc1`, the IC50 in series [1] came to 710 nM.

`CC(C)[C@@H]1CC[C@@H](C)C[C@H]1OCC(=O)NCc1ccc(NCc2ccccc2Oc2ccccc2)cc1`: the IC50 in series [1] is above 15000 nM.

Take `CC(C)[C@@H]1CC[C@@H](C)C[C@H]1OCC(=O)Nc1cc(N2CCC(C(=O)O)CC2)ccc1[N+](=O)[O-]`: the concentration for half-maximal inhibition (IC50) in series [1] was determined as 940 nM; in series [3], 10 nM. This molecule also yielded a bioavailability in series [2] below 10%.

In turn, `COc1cc(C(=O)O)c2c(c1C)OC(=O)c1c(C)cc(O)c(CNc3ccc(CCNC(=O)CO[C@@H]4C[C@H](C)CC[C@H]4C(C)C)cc3)c1O2` returned an IC50 in series [1] of 3900 nM.

With `CC(C)[C@@H]1CC[C@@H](C)C[C@H]1OCC(=O)Nc1cc(Oc2cccc(C(=O)O)c2)ccc1[N+](=O)[O-]`, the IC50 stood at 400 nM in series [1] and 100 nM in series [3]. Moreover, in series [2], the bioavailability was below 10%.

For `COc1cc(C(=O)O)c(Oc2c(CNc3ccc(CNC(=O)CO[C@@H]4C[C@H](C)CC[C@H]4C(C)C)cc3)c(O)cc(C)c2C(N)=O)c(O)c1C`, half-maximal inhibition in series [1] (IC50) was put at 600 nM.

Regarding `CC(C)[C@@H]1CC[C@@H](C)C[C@H]1OCC(=O)NCc1ccc(NCc2ccccc2S(=O)(=O)O)cc1`, in series [1], the IC50 is above 15000 nM.

For the molecule `COc1ccc(Oc2ccccc2CNc2ccc(CNC(=O)CO[C@@H]3C[C@H](C)CC[C@H]3C(C)C)cc2)c(C(=O)O)c1`, in series [1], the IC50 came to 1400 nM. This lies in the single-digit micromolar range.

The molecule `COc1ccc(Oc2cccc(F)c2CNc2ccc(CNC(=O)CO[C@@H]3C[C@H](C)CC[C@H]3C(C)C)cc2)c(C(=O)O)c1` gave an IC50 in series [1] of 1400 nM.

Take `CC(C)[C@@H]1CC[C@@H](C)C[C@H]1OCC(=O)NCc1ccc(NCc2ccccc2)cc1`: the IC50 in series [1] was above 15000 nM.

In series [1], `CC(C)[C@@H]1CC[C@@H](C)C[C@H]1OCC(=O)NCc1ccc(NCc2cc([N+](=O)[O-])ccc2O)cc1` displayed an IC50 of 2700 nM.

`CCCN(Cc1ccc(NCc2c(O)cc(C)c3c2Oc2c(C(=O)O)cc(OC)c(C)c2OC3=O)cc1)C(=O)CO[C@@H]1C[C@H](C)CC[C@H]1C(C)C` returned an IC50 in series [1] of 5000 nM.

The molecule `COc1cc(C(=O)O)c2c(c1C)OC(=O)c1c(C)cc(O)c(CN3CCC(NC(=O)CO[C@@H]4C[C@H](C)CC[C@H]4C(C)C)CC3)c1O2` gave an IC50 in series [1] above 15000 nM.

Consider `COc1cc(C(=O)O)c2c(c1C)OC(=O)c1c(C)cc(O)c(CNc3ccc(CNC(=O)CO[C@@H]4C[C@H](C)CC[C@H]4C(C)C)cc3)c1O2`, for which the results for the IC50 in series [1] and in series [3] were 1400 nM and 100 nM, respectively. This molecule came in with a bioavailability in series [2] of 23%.

On to `CC(C)[C@@H]1CC[C@@H](C)C[C@H]1OCC(=O)Nc1cc(N2CCCC2C(=O)O)ccc1[N+](=O)[O-]` (some centres undefined), for which, in series [1], the IC50 was determined as 2200 nM.

`CC(C)[C@@H]1CC[C@@H](C)C[C@H]1OCC(=O)Nc1cc(Oc2ccc(C(=O)O)cn2)ccc1[N+](=O)[O-]`: half-maximal inhibition in series [1] (IC50) was put at 2600 nM.

Molecule `CC(C)[C@@H]1CC[C@@H](C)C[C@H]1OCC(=O)NCc1ccc(NCc2cc([N+](=O)[O-])ccc2Oc2ccccc2C(=O)O)cc1` displayed an IC50 in series [1] of 710 nM. This IC50 lies about 3.7-fold lower than the previous one.

Turning to `CC(C)[C@@H]1CC[C@@H](C)C[C@H]1OCC(=O)Nc1cc(N[C@H]2CC[C@@H](C(=O)O)CC2)ccc1[N+](=O)[O-]`, in series [1], the IC50 was found to be 900 nM.

With `CC(C)[C@@H]1CC[C@@H](C)C[C@H]1OCC(=O)NCc1ccc(NCc2cccc(C(=O)O)c2)cc1`, in series [1], it took 7800 nM to reach half-maximal inhibition (IC50).

On to `CC(C)[C@@H]1CC[C@@H](C)C[C@H]1OCC(=O)Nc1cc(Oc2ccc(C(=O)O)cc2)ccc1[N+](=O)[O-]`, for which the IC50 in series [1] was determined as 380 nM; in series [3], 10 nM. In series [2], this molecule showed a bioavailability of 24%.

As for `COc1cc(C(=O)O)c2c(c1C)OC(=O)c1c(C)cc(O)c(CNc3ccc(NC(=O)CO[C@@H]4C[C@H](C)CC[C@H]4C(C)C)cc3)c1O2`, in series [1], it took 1100 nM to reach half-maximal inhibition (IC50). In other words, the single-digit micromolar range.

Consider `CC(C)[C@@H]1CC[C@@H](C)C[C@H]1OCC(=O)Nc1cc(N2CC(C(=O)O)C2)ccc1[N+](=O)[O-]`, for which half-maximal inhibition in series [1] (IC50) required 2900 nM.

`CC(C)[C@@H]1CC[C@@H](C)C[C@H]1OCC(=O)NCc1ccc(NCc2ccc(C(=O)O)cc2)cc1` yielded a concentration for half-maximal inhibition (IC50) in series [1] of 3200 nM. This IC50 and that of the molecule before are within 1.5-fold of each other.

`CC(C)[C@@H]1CC[C@@H](C)C[C@H]1OCC(=O)Nc1cc(N2CCCC(C(=O)O)C2)ccc1[N+](=O)[O-]` (some centres undefined): the IC50 in series [1] is 890 nM. Compared with the last molecule, the IC50 is about 3.6-fold lower.

For the origin of these results see ChEMBL document CHEMBL1136251, “Synthesis and biological evaluation of menthol-based derivatives as inhibitors of plasminogen activator inhibitor-1 (PAI-1)” (Bioorg Med Chem Lett, 2003).
